Experimental data published in ChEMBL document CHEMBL5338794, “Optimization of Orally Bioavailable Antileishmanial 2,4,5-Trisubstituted Benzamides” (J Med Chem, 2023).
In brackets after ≈: the same amount, converted by molar mass. Activity calls are given as the source filed them. The calls are words filed in the database; no cut-off is given here.

Experiments:
[1] = test system: BJ; experiment: Cytotoxicity against human BJ cells assessed as reduction in cell viability incubated for 72 hrs by Cell TiterGlo assay; format: functional, cell-based
[2] = test system: Leishmania mexicana; experiment: Antileishmanial activity against renilla luciferase-expressing Leishmania mexicana promastigotes infected in mouse J774.A1 cells assessed as inhibition of intracellular amastigotes growth incubated for 96 hrs by Renilla luciferase assay; format: functional, organism-based; conditions: J774.A1, 96 h
[3] = Kinetic aqueous solubility of the compound in PBS at pH 7.4 incubated for 18 hrs by LC-MS analysis; format: physicochemical; conditions: read-out: Kinetic_solubility
[4] = Metabolic stability in CD-1 mouse liver microsomes assessed as half life at 1 uM and measured upto 60 mins in presence of NADPH regenerating system by LC-MS/MS analysis; format: ADME, Microsome; conditions: 1 h
How it was run: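 Half-life and intrinsic clearance determined by incubation with mouse liver microsomes.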

[5] = Volume of distribution in CD-1 mouse at 3 mg/kg,iv and measured upto 24 hrs by LC-MS/MS analysis; format: ADME, organism-based; conditions: in vivo
How it was run: (§1)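 Single intravenous dose to mice at 3 mg/kg. Plasma concentration–time profile used for t1/2, Cmax, AUC, clearance and steady-state volume of distribution.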

[6] = Half life in CD-1 mouse at 10 mg/kg,po and measured upto 24 hrs by LC-MS/MS analysis; format: ADME, organism-based; conditions: in vivo
How it was run: (§2)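 Single oral dose to mice at 10 mg/kg, in 20% PEG 400/80% (20% SBE-beta-CD in water). Plasma concentration–time profile used for t1/2, Cmax, Tmax, AUC, CL, apparent Vd and bioavailability (F).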

[7] = AUC in CD-1 mouse at 10 mg/kg,po and measured upto 24 hrs by LC-MS/MS analysis; format: ADME, organism-based; parameters: time < 24 hrs, dose 10 mg/kg, route po; conditions: in vivo; how it was run: as §2
[8] = Tmax in CD-1 mouse at 10 mg/kg,po and measured upto 24 hrs by LC-MS/MS analysis; format: ADME, organism-based; conditions: in vivo; how it was run: as §2
[9] = Volume of distribution in CD-1 mouse at 10 mg/kg,po and measured upto 24 hrs by LC-MS/MS analysis; format: ADME, organism-based; conditions: in vivo; how it was run: as §2
[10] = Clearance in CD-1 mouse at 10 mg/kg,po and measured upto 24 hrs by LC-MS/MS analysis; format: ADME, organism-based; conditions: in vivo; how it was run: as §2
[11] = test system: Leishmania mexicana; experiment: Antileishmanial activity against Leishmania mexicana MNZY/BZ/62/M379 promastigotes infected in BALB/c mouse assessed as fold reduction in footpad lesion development by measuring lesion size at 50 mg/kg, po QD for 10 days administered at day 18 postinfection and measured at 5 weeks postinfection by caliper analysis; format: functional; conditions: time 10 day
How it was run: (§3)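 BALB/c mice, 5 per group, infected with L. mexicana by footpad injection. Vehicle or HCl salt of compound given by oral gavage at 50 mg/kg/day for 10 consecutive days from day 18 postinfection. Lesion size measured by caliper up to 5 weeks postinfection, reported as mean ± SD. Groups compared by Mann–Whitney.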

[12] = Half life in CD-1 mouse at 3 mg/kg,iv and measured upto 24 hrs by LC-MS/MS analysis; format: ADME, organism-based; conditions: in vivo; how it was run: as §1
[13] = Cmax in CD-1 mouse at 10 mg/kg,po and measured upto 24 hrs by LC-MS/MS analysis; format: ADME, organism-based; parameters: dose 10 mg/kg, time < 24 hrs, route po; conditions: in vivo; how it was run: as §2
[14] = Cmax in CD-1 mouse at 3 mg/kg,iv and measured upto 24 hrs by LC-MS/MS analysis; format: ADME, organism-based; parameters: dose 3 mg/kg, time < 24 hrs, route iv; conditions: in vivo; how it was run: as §1
[15] = Oral bioavailability in CD-1 mouse at 10 mg/kg and measured upto 24 hrs by LC-MS/MS analysis; format: ADME, organism-based; conditions: in vivo; how it was run: as §2
[16] = test system: Leishmania mexicana; experiment: Antileishmanial activity against Leishmania mexicana MNZY/BZ/62/M379 promastigotes infected in BALB/c mouse assessed as footpad lesion development at 50 mg/kg, po QD for 10 days administered at day 18 postinfection and measured after 5 weeks postinfection by caliper analysis; format: functional, organism-based; conditions: time 10.0 day; how it was run: as §3
[17] = test system: Plasma; experiment: Time during which plasma concentration exceeds EC50 for inhibition of proliferation of luciferase expressing Leishmania mexicana intracellular amastigotes cultured in mouse J774.A1 cells infected to CD-1 mouse at 3 mg/kg,iv by LC-MS/MS analysis; format: organism-based; conditions: in vivo
[18] = AUC in CD-1 mouse at 3 mg/kg,iv and measured upto 24 hrs by LC-MS/MS analysis; format: ADME, organism-based; parameters: time < 24 hrs, dose 3 mg/kg, route iv; conditions: in vivo; how it was run: as §1
[19] = test system: Plasma; experiment: Time during which plasma concentration exceeds EC50 for inhibition of proliferation of luciferase expressing Leishmania mexicana intracellular amastigotes cultured in mouse J774.A1 cells infected to CD-1 mouse at 10 mg/kg,po by LC-MS/MS analysis; format: organism-based; conditions: in vivo
How it was run: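 Time that plasma concentration stays above the intracellular-amastigote EC50, read from the plasma profile after a single oral dose at 10 mg/kg in 20% PEG 400/80% (20% SBE-beta-CD in water).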

[20] = Clearance in CD-1 mouse at 3 mg/kg,iv and measured upto 24 hrs by LC-MS/MS analysis; format: ADME, organism-based; conditions: in vivo; how it was run: as §1

Row | solubility kinetic at 18 h [3] [µM] | t1/2 [4] [h] | Compound | EC50 [1] [nM] | EC50 [2] [nM] | further results
1 | 6.3 (≈ 3.12 µg/mL) | 2.17 | O=C(Nc1cncc(-c2nc3ccccc3s2)c1)c1cc([N+](=O)[O-])c(N2CCNCC2)cc1Cl | 15300 | 600 | 
2 | 12.4 (≈ 5.94 µg/mL) | 2.17 | O=C(Nc1cncc(-c2nc3ccccc3o2)c1)c1cc([N+](=O)[O-])c(N2CCNCC2)cc1Cl | 3100 | 800 | 
3 | 12.8 (≈ 6.3 µg/mL) | 2 | Cc1ccc(-c2nc3ccccc3o2)cc1NC(=O)c1cc([N+](=O)[O-])c(N2CCNCC2)cc1Cl | 19100 | 200 | 
4 | 188 (≈ 68.7 µg/mL) | 0.5 | Cc1cc(Cl)c(Cl)cc1NC(=O)c1ccc(N2CCNCC2)nc1 | 24000 | 900 | 
5 | 9.4 (≈ 3.25 µg/mL) | 0.01 | O=C(Nc1cccc(-c2ncco2)c1)c1cc([N+](=O)[O-])c(F)cc1F | 1500 | 700 | 
6 | 5.3 (≈ 2.35 µg/mL) | 0.933 | Cc1cc(Cl)c(Cl)cc1NC(=O)c1cc([N+](=O)[O-])c(N2CCNCC2)cc1Cl | 14200 | 100 | 
7 | 22 (≈ 9.36 µg/mL) | 0.45 | Cc1ccc(-c2nc3ccccc3s2)cc1NC(=O)c1cc([N+](=O)[O-])c(F)cc1F | > 25000 | 600 | 

The remaining lines, values behind:

Row | Compound | solubility kinetic at 18 h [3] [µM] | t1/2 [4] [h] | EC50 [1] [nM] | EC50 [2] [nM] | further results
8 | Cc1cc(Cl)c(Cl)cc1NC(=O)c1ccc(N2CCNCC2)c(C#N)c1 | 3.6 (≈ 1.4 µg/mL) | 0.8 | 13500 | 900 | 
9 | O=C(Nc1cncc(-c2nc3ccccc3o2)c1)c1ccc(N2CCNCC2)c([N+](=O)[O-])c1 | 15 (≈ 6.67 µg/mL) | 2.3 | 20000 | 500 | 
10 | Cc1ccc(-c2nc3ccccc3s2)cc1NC(=O)c1cc([N+](=O)[O-])c(N2CCN(C)CC2)cc1Cl | < 0.3 | 0.217 | > 25000 | 800 | 
11 | Cc1cc(Cl)c(Cl)cc1NC(=O)c1ccc(N2CCNCC2)c([N+](=O)[O-])c1 | 31 (≈ 12.7 µg/mL) | 1.12 | 24900 | 800 | 
12 | O=C(Nc1ccc(Cl)c(Cl)c1)c1ccc(N2CCNCC2)c([N+](=O)[O-])c1 | 46 (≈ 18.2 µg/mL) | 1.92 | 15000 | 700 | Vd [5]: 9.3 L/kg; t1/2 [6]: 3.6 h; AUC [7]: 7.82 µM·h; Tmax [8]: 2 h; Vd [9]: 6.8 L/kg; CL/F [10]: 53.5 mL/min/kg; fold change (FC) [11]: 10; t1/2 [12]: 3.4 h; Cmax [13]: 1000 nM; Cmax [14]: 1950 nM; F [15]: 80%; Activity [16]: inactive; T>EC50 [17]: 1.5 h; AUC [18]: 2.85 µM·h; T>EC50 [19]: 5.5 h; CL [20]: 42.8 mL/min/kg
13 | Cc1ccc(-c2nc3ccccc3s2)cc1NC(=O)c1cc([N+](=O)[O-])c(NC2CCN(C)CC2)cc1Cl |  |  | 9200 | 800 | 
14 | Cc1cc(Cl)c(Cl)cc1NC(=O)c1cc([N+](=O)[O-])c(F)cc1F |  |  | 1300 | 300 | 
15 | Cc1ccc(-c2nc3ccccc3s2)cc1NC(=O)c1cc([N+](=O)[O-])c(N2CCNCC2)cc1Cl |  |  | > 14500 | 700 | 
16 | Cc1ccc(-c2nc3ccccc3s2)cc1NC(=O)c1cc([N+](=O)[O-])c(NCCN(C)C)cc1Cl |  |  | 17200 | 800 | 
17 | O=C(Nc1cncc(-c2nc3ccccc3o2)c1)c1cc([N+](=O)[O-])c(F)cc1Cl |  |  | 2900 | 1000 | 
